Test results: ChEMBL document CHEMBL2346664, “Synthesis, characterization and in vitro anticancer evaluation of novel 1,2,4-triazolin-3-one derivatives” (2013)
Calls of active or inactive are those of the source. The calls are words filed in the database; no cut-off is given here.

Legend:
[1] = system: ACHN; assay: Growth inhibition of human ACHN cells after 48 hrs by sulforhodamine B assay; type: functional
Outline: (§1)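 NCI 60-cell-line five-dose screen at 0.01, 0.1, 1, 10 and 100 µM final. Cells were plated at 5,000–40,000/well and grown 24 h at 37 °C, 5% CO2, then exposed to drug continuously for 48 h. Adherent cells were fixed with cold TCA (10% final) and stained with SRB; absorbance read at 515 nm. GI50 is the concentration where [(Ti-Tz)/(C-Tz)]×100 = 50, with Tz plates fixed at drug addition.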

[2] = Growth inhibition of human Hs 578T cells assessed as cell growth at 10 '-8 M after 48 hrs by sulforhodamine B assay; type: functional; conditions: read-out: Activity
[3] = system: HCT-116; assay: Growth inhibition of human HCT116 cells assessed as cell growth at 10 '-6 M after 48 hrs by sulforhodamine B assay; type: functional; conditions: HCT-116, 48 h, read-out: Activity
[4] = system: HOP-92; assay: Growth inhibition of human HOP92 cells assessed as cell growth at 10 '-4 M after 48 hrs by sulforhodamine B assay; type: functional; conditions: HOP-92, 48 h, read-out: Activity
[5] = Growth inhibition of human HCC2998 cells assessed as cell growth at 10 '-5 M after 48 hrs by sulforhodamine B assay; type: functional; conditions: HCC 2998, 48 h, read-out: Activity
[6] = system: SK-MEL-2; assay: Growth inhibition of human SK-MEL-2 cells after 48 hrs by sulforhodamine B assay; type: functional; conditions: SK-MEL-2, 48 h
[7] = system: A498; assay: Growth inhibition of human A498 cells assessed as cell growth at 10 '-5 M after 48 hrs by sulforhodamine B assay; type: functional; conditions: A498, 48 h, read-out: Activity
Outline: (§2)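 Percent growth at each of the five concentrations of the 48 h continuous-exposure NCI SRB screen. Drug stocks were in DMSO at 400× the top final concentration and diluted in medium with gentamicin. Growth was calculated as [(Ti-Tz)/(C-Tz)]×100 when Ti ≥ Tz, or [(Ti-Tz)/Tz]×100 when Ti < Tz. Tz plates were fixed at drug addition; untreated wells served as control. Absorbance was read at 515 nm.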

[8] = system: RPMI-8226; assay: Growth inhibition of human RPMI8226 cells assessed as cell growth at 10 '-4 M after 48 hrs by sulforhodamine B assay; type: functional; conditions: RPMI-8226, 48 h, read-out: Activity
[9] = system: T47D; assay: Growth inhibition of human T47D cells after 48 hrs by sulforhodamine B assay; type: functional
[10] = system: MDA-MB-231; assay: Growth inhibition of human MDA-MB-231 cells assessed as cell growth at 10 '-4 M after 48 hrs by sulforhodamine B assay; type: functional; conditions: MDA-MB-231, 48 h, read-out: Activity
[11] = system: UO-31; assay: Growth inhibition of human UO31 cells assessed as cell growth at 10 '-8 M after 48 hrs by sulforhodamine B assay; type: functional; conditions: UO-31, 48 h, read-out: Activity
[12] = system: UO-31; assay: Growth inhibition of human UO31 cells assessed as cell growth at 10 '-4 M after 48 hrs by sulforhodamine B assay; type: functional; conditions: UO-31, 48 h, read-out: Activity
[13] = system: PC-3; assay: Growth inhibition of human PC3 cells assessed as cell growth at 10 '-7 M after 48 hrs by sulforhodamine B assay; type: functional; conditions: PC-3, 48 h, read-out: Activity
[14] = system: SF-539; assay: Growth inhibition of human SF539 cells assessed as cell growth at 10 '-4 M after 48 hrs by sulforhodamine B assay; type: functional; conditions: SF-539, 48 h, read-out: Activity
[15] = system: 786-0; assay: Growth inhibition of human 786-0 cells assessed as cell growth at 10 '-4 M after 48 hrs by sulforhodamine B assay; type: functional; conditions: 786-0, 48 h, read-out: Activity; outline: as §2
[16] = system: MDA-MB-435; assay: Growth inhibition of human MDA-MB-435 cells assessed as cell growth at 10 '-8 M after 48 hrs by sulforhodamine B assay; type: functional; conditions: MDA-MB-435, 48 h, read-out: Activity
[17] = system: MDA-MB-435; assay: Growth inhibition of human MDA-MB-435 cells assessed as cell growth at 10 '-6 M after 48 hrs by sulforhodamine B assay; type: functional; conditions: MDA-MB-435, 48 h, read-out: Activity
[18] = system: HT-29; assay: Growth inhibition of human HT-29 cells assessed as cell growth at 10 '-8 M after 48 hrs by sulforhodamine B assay; type: functional; conditions: HT-29, 48 h, read-out: Activity
[19] = system: RXF 393; assay: Growth inhibition of human RXF393 cells assessed as cell growth at 10 '-4 M after 48 hrs by sulforhodamine B assay; type: functional; conditions: RXF 393, 48 h, read-out: Activity
[20] = system: A549; assay: Growth inhibition of human A549 cells after 48 hrs by sulforhodamine B assay; type: functional; conditions: A549, 48 h; outline: as §1
[21] = system: RPMI-8226; assay: Growth inhibition of human RPMI8226 cells assessed as cell growth at 10 '-6 M after 48 hrs by sulforhodamine B assay; type: functional; conditions: RPMI-8226, 48 h, read-out: Activity
[22] = system: DU-145; assay: Growth inhibition of human DU145 cells assessed as cell growth at 10 '-6 M after 48 hrs by sulforhodamine B assay; type: functional; conditions: DU-145, 48 h, read-out: Activity
[23] = system: HCT-15; assay: Growth inhibition of human HCT15 cells assessed as cell growth at 10 '-5 M after 48 hrs by sulforhodamine B assay; type: functional; conditions: HCT-15, 48 h, read-out: Activity
[24] = system: SF-295; assay: Growth inhibition of human SF295 cells assessed as cell growth at 10 uM after 48 hrs by sulforhodamine B assay; type: functional; conditions: SF-295, 48 h, read-out: Activity
[25] = system: LOX IMVI; assay: Growth inhibition of human LOXIMVI cells assessed as growth inhibition at 10 uM after 48 hrs by sulforhodamine B assay; type: functional; conditions: read-out: GI
[26] = system: HCT-15; assay: Growth inhibition of human HCT15 cells assessed as cell growth at 10 '-6 M after 48 hrs by sulforhodamine B assay; type: functional; conditions: HCT-15, 48 h, read-out: Activity
[27] = system: RPMI-8226; assay: Growth inhibition of human RPMI8226 cells assessed as cell growth at 10 '-7 M after 48 hrs by sulforhodamine B assay; type: functional; conditions: RPMI-8226, 48 h, read-out: Activity
[28] = system: T47D; assay: Growth inhibition of human T47D cells assessed as cell growth at 10 '-5 M after 48 hrs by sulforhodamine B assay; type: functional; conditions: read-out: Activity
[29] = system: SK-OV-3; assay: Growth inhibition of human SKOV3 cells assessed as cell growth at 10 '-8 M after 48 hrs by sulforhodamine B assay; type: functional; conditions: SK-OV-3, 48 h, read-out: Activity
[30] = system: IGROV-1; assay: Growth inhibition of human IGROV1 cells assessed as cell growth at 10 uM after 48 hrs by sulforhodamine B assay; type: functional; conditions: IGROV-1, 48 h, read-out: Activity
[31] = system: SK-OV-3; assay: Growth inhibition of human SKOV3 cells assessed as cell growth at 10 '-5 M after 48 hrs by sulforhodamine B assay; type: functional; conditions: SK-OV-3, 48 h, read-out: Activity
[32] = system: MDA-MB-435; assay: Growth inhibition of human MDA-MB-435 cells assessed as growth inhibition at 10 uM after 48 hrs by sulforhodamine B assay; type: functional, cell-based
[33] = system: HCT-116; assay: Growth inhibition of human HCT116 cells assessed as cell growth at 10 '-7 M after 48 hrs by sulforhodamine B assay; type: functional; conditions: HCT-116, 48 h, read-out: Activity
[34] = read-out: LD50 (the source's name)

Q: With `Cc1cc(=O)oc2cc(OCCn3c(C)nn(-c4ccc(Cl)cc4)c3=O)ccc12` as the molecule, how does the GI50 [1] read?
A: 5.59 µM

Q: What about the TGI [1] of the same molecule?
A: > 1000 nM

Q: What about the CC50 [1, 34] of the same molecule?
A: > 1000 nM

Q: And the growth at 0.01 µM [2]?
A: 88%

Q: What about the growth at 1 µM [3] of the same molecule?
A: 86%

Q: And the growth at 100 µM [4]?
A: 32%

Q: What about the growth at 10 µM [5] of the same molecule?
A: 29%

Q: And the GI50 [6]?
A: 1820 nM

Q: And the TGI [6]?
A: > 1000 nM

Q: And the CC50 [6, 34]?
A: > 1000 nM

Q: What about the growth at 10 µM [7] of the same molecule?
A: 8%

Q: What about the growth at 100 µM [8] of the same molecule?
A: 45%

Q: And the GI50 [9]?
A: 7.55 µM

Q: And the TGI [9]?
A: > 1000 nM

Q: What about the CC50 [9, 34] of the same molecule?
A: > 1000 nM

Q: And the growth at 100 µM [10]?
A: 11%

Q: What about the growth at 0.01 µM [11] of the same molecule?
A: 86%

Q: What about the growth at 100 µM [12] of the same molecule?
A: 39%

Q: And the growth at 0.1 µM [13]?
A: 90%

Q: And the growth at 100 µM [14]?
A: -12%

Q: And the growth at 100 µM [15]?
A: 15%

Q: What about the growth at 0.01 µM [16] of the same molecule?
A: 99%

Q: What about the growth at 1 µM [17] of the same molecule?
A: -8%

Q: What about the growth at 0.01 µM [18] of the same molecule?
A: 104%

Q: And the growth at 100 µM [19]?
A: -21%

Q: And the GI50 [20]?
A: 6.07 µM

Q: What about the TGI [20] of the same molecule?
A: > 1000 nM

Q: What about the CC50 [20, 34] of the same molecule?
A: > 1000 nM

Q: And the growth at 1 µM [21]?
A: 95%

Q: What about the growth at 1 µM [22] of the same molecule?
A: 96%

Q: And the growth at 10 µM [23]?
A: 20%

Q: What about the growth at 10 µM [24] of the same molecule?
A: 14%

Q: What about the inhibition of growth at 10 µM [25] of the same molecule?
A: 52%

Q: What about the growth at 1 µM [26] of the same molecule?
A: 80%

Q: What about the growth at 0.1 µM [27] of the same molecule?
A: 97%

Q: And the growth at 10 µM [28]?
A: 45%

Q: What about the growth at 0.01 µM [29] of the same molecule?
A: 111%

Q: And the growth at 10 µM [30]?
A: 59.7%

Q: What about the growth at 10 µM [31] of the same molecule?
A: 16%

Q: And the “growth inhibition (GI)” value [32]?
A: Active

Q: What about the growth at 0.1 µM [33] of the same molecule?
A: 98%
